The text below walks through data of publication PMC8458982 (The Journal of Biological Chemistry, 2021).

In one assay the target is human TRPC6 (hTRPC6-WT) (Homo sapiens, UniProt Q9Y210). Put plainly: whole-cell patch-clamp, hTRPC6-WT expressed in HEK293 cells. Format: cell-based. The essentials:
(§1)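 Transiently transfected HEK293 cells expressing mouse or human TRPC6 WT, or sequence-verified mouse point mutants, recorded 24–48 h post-transfection. Conventional whole-cell clamp at −60 mV and 23 °C, gap-free; test compound applied by Y-tube. Pipette: CsCl/HEPES/BAPTA, 400 nM free Ca2+, pH 7.2. Bath: NaCl-based, 2 mM CaCl2, pH 7.4. EC50 from Hill fit of concentration–current data. Mutant screen used current ratios (10/5 μM or 3/1 μM). At least 3 transfection batches.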
On the technique in general: The patch-clamp technique gives a direct electrical read-out from membranes.

A further assay deals with T1, mTRPC6 mutant ^mE672D (Mus musculus, UniProt Q61143, E672D).
T1 sequence (Q61143 1-930 E672D): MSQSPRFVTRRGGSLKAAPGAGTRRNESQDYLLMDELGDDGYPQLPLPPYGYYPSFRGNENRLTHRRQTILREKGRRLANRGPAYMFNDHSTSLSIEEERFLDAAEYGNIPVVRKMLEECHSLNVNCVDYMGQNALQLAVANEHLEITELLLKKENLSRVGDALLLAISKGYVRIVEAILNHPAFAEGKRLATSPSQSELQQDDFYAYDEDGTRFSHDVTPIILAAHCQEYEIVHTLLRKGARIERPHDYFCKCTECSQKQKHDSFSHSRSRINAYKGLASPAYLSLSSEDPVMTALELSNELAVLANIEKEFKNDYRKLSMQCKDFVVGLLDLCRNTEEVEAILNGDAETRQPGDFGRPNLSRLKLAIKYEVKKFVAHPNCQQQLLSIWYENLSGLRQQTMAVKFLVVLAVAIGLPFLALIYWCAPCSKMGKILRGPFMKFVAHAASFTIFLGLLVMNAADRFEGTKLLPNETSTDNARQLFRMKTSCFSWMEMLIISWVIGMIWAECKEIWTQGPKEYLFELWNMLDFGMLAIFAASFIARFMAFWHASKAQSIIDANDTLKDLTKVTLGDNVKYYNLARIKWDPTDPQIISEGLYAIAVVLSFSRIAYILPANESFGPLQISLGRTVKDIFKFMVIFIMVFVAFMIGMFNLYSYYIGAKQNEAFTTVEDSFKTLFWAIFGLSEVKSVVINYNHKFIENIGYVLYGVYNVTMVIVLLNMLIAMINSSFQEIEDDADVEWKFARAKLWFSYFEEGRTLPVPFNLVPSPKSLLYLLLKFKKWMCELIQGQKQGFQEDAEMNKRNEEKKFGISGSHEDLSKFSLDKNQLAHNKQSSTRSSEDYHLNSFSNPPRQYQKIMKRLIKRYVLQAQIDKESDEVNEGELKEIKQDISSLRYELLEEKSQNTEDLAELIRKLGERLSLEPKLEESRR
Description: whole-cell patch-clamp, mTRPC6 mutant E672D. It counts as cell-based. Put shortly:
as §1

The target of the next assay is mTRPC6 mutant ^mN701Q (Mus musculus, UniProt Q61143, N701Q). Put plainly: whole-cell patch-clamp, mTRPC6 mutant N701Q. It counts as cell-based. The essentials: as §1
Chain of mTRPC6 mutant ^mN701Q (Q61143 whole entry N701Q): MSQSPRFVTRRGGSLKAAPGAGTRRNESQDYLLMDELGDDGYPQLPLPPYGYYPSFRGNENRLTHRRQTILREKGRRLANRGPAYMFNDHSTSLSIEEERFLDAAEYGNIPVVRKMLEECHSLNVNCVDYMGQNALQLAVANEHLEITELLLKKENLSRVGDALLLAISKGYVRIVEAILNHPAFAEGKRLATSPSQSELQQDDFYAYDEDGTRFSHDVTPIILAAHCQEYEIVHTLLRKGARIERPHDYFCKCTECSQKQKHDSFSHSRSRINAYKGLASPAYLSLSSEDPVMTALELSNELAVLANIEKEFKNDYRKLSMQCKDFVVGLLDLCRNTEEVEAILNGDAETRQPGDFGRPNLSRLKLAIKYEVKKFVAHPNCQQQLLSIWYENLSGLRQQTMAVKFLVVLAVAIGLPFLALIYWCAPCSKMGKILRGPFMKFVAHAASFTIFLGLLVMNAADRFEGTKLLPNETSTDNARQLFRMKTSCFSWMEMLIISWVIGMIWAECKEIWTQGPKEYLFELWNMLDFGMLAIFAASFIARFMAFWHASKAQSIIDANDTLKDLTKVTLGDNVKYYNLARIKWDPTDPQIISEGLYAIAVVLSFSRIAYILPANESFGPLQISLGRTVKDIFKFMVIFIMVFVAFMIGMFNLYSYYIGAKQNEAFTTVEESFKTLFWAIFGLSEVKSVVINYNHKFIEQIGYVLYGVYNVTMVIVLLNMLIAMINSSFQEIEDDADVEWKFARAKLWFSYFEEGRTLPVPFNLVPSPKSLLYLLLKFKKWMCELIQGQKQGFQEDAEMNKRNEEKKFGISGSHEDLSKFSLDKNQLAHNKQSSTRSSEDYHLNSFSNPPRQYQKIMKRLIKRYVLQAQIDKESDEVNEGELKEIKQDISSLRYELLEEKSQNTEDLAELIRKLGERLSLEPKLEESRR
The next assay has as its target mTRPC6 mutant ^mK697R (Mus musculus, UniProt Q61143, K697R). Put plainly: whole-cell patch-clamp, mTRPC6 mutant K697R. Format: cell-based. Put shortly: as §1
The next assay deals with mTRPC6 mutant ^mF640W (Mus musculus, UniProt Q61143, F640W). Put plainly: whole-cell patch-clamp, mTRPC6 mutant F640W. Format: cell-based. Put shortly: as §1
Chain of mTRPC6 mutant ^mF640W (Q61143 whole entry F640W): as the sequence (Q61143 whole entry N701Q) above, with F640W, Q701N counted along it
Another assay concerns mTRPC6 mutant ^mT487L. Put plainly: whole-cell patch-clamp, mTRPC6 mutant T487L. Format: cell-based, mouse. The note with it: ^mT487L (S1 pocket). The essentials:
as §1

The subject of a further assay is mTRPC6 mutant ^mF490W. Put plainly: whole-cell patch-clamp, mTRPC6 mutant F490W. Format: cell-based, mouse. The note with it: ^mF490W (S1 pocket). The essentials:
as §1

For a further assay, the system named is mTRPC6 mutant ^mY657W. Put plainly: whole-cell patch-clamp, mTRPC6 mutant Y657W. It counts as cell-based, mouse. The settings on record: ^mY657W (S1 pocket). The essentials: as §1
The next assay addresses mTRPC6 mutant ^mS685T (Mus musculus, UniProt Q61143, S685T). Description: whole-cell patch-clamp, mTRPC6 mutant S685T. The settings on record: ^mS685T (S3 pocket). It counts as cell-based. Put shortly:
as §1

Another assay addresses mTRPC6 mutant ^mF674A (Mus musculus, UniProt Q61143, F674A). Description: whole-cell patch-clamp, mTRPC6 mutant F674A. It counts as cell-based. The settings on record: saturated agonist. The essentials: as §1
The next assay addresses mTRPC6 mutant ^mW679A (Mus musculus, UniProt Q61143, W679A). Description: whole-cell patch-clamp, mTRPC6 mutant W679A. It counts as cell-based. The note with it: saturated agonist. Put shortly:
as §1

For the next assay, the target named is mTRPC6 mutant ^mE700A (Mus musculus, UniProt Q61143, E700A). Description: whole-cell patch-clamp, mTRPC6 mutant E700A. The note with it: saturated agonist. It counts as cell-based. The essentials:
as §1

A further assay addresses mTRPC6 mutant ^mY704A (Mus musculus, UniProt Q61143, Y704A). Put plainly: whole-cell patch-clamp, mTRPC6 mutant Y704A. Format: cell-based. The note with it: saturated agonist. Put shortly: as §1
Another assay addresses hTRPC6 mutant ^hE673D (Homo sapiens, UniProt Q9Y210, E673D). Description: whole-cell patch-clamp, hTRPC6 mutant E673D. Format: cell-based.
The target in a further assay is hTRPC6 mutant ^hK676R (Homo sapiens, UniProt Q9Y210, K676R). Put plainly: whole-cell patch-clamp, hTRPC6 mutant K676R. Format: cell-based.
Chain of hTRPC6 mutant ^hK676R (Q9Y210 whole entry K676R): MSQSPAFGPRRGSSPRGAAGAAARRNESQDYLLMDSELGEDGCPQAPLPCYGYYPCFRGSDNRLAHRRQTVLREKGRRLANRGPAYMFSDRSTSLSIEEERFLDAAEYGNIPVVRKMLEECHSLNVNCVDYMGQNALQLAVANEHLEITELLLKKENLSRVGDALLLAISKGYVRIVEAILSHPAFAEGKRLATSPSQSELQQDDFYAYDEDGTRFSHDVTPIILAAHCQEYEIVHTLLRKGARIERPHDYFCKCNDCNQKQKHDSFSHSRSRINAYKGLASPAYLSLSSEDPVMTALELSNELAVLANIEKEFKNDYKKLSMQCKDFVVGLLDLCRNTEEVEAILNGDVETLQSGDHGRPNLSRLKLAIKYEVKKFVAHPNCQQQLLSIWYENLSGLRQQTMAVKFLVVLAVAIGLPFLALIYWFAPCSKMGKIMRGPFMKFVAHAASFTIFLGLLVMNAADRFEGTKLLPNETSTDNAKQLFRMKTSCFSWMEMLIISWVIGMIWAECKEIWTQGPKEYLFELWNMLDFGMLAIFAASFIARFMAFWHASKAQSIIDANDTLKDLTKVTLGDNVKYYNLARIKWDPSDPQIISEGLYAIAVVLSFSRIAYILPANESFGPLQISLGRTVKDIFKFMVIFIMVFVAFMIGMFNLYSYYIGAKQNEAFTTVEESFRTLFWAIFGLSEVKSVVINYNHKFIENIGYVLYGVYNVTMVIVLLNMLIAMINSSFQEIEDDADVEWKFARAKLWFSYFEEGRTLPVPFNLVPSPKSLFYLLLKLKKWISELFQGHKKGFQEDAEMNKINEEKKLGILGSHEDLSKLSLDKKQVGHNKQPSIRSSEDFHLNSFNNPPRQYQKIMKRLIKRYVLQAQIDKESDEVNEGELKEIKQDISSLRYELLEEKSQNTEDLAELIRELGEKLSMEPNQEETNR
In another assay the target is hTRPC6 mutant ^hN702Q (Homo sapiens, UniProt Q9Y210, N702Q). Description: whole-cell patch-clamp, hTRPC6 mutant N702Q. Format: cell-based.
Chain of hTRPC6 mutant ^hN702Q (Q9Y210 whole entry N702Q): as the sequence (Q9Y210 whole entry K676R) above, with R676K, N702Q counted along it
Another assay deals with mTRPC6^W679F (Mus musculus, UniProt Q61143, W679F). Description: single-channel outside-out recording, mTRPC6 W679F. Format: cell-based. The note with it: 100 μM agonist, −60 mV. The essentials:
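Excised outside-out or inside-out patches (macro-patch or single-channel) from transfected HEK293 cells, 24–48 h post-transfection, 23 °C. Polished borosilicate pipettes of 8–12 MΩ; holding potential −60 mV. Same solutions as whole-cell recordings (CsCl-based internal, 400 nM free Ca2+, pH 7.2; NaCl-based external, pH 7.4). Sampled at 50 kHz, 2 kHz filter, low-pass 300 Hz; unitary current and conductance measured.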

Another assay relates to TRPC3/6/7. The note with it: read-out: EC50 (concentration yielding half maximum response); measured by patch-clamp rather than calcium imaging; cited from earlier work.

Chain of mTRPC6 mutant ^mK697R (Q61143 whole entry K697R): as the sequence (Q61143 whole entry N701Q) above, with K697R, Q701N counted along it
Chain of mTRPC6 mutant ^mF674A (Q61143 whole entry F674A): as the sequence (Q61143 whole entry N701Q) above, with F674A, Q701N counted along it
Chain of mTRPC6 mutant ^mS685T (Q61143 whole entry S685T): as the sequence (Q61143 whole entry N701Q) above, with S685T, Q701N counted along it
Chain of mTRPC6^W679F (Q61143 whole entry W679F): as the sequence (Q61143 whole entry N701Q) above, with W679F, Q701N counted along it
Chain of human TRPC6 (hTRPC6-WT) (Q9Y210 whole entry): as the sequence (Q9Y210 whole entry K676R) above, with R676K counted along it
Chain of mTRPC6 mutant ^mY704A (Q61143 whole entry Y704A): as the sequence (Q61143 whole entry N701Q) above, with Q701N, Y704A counted along it
Chain of mTRPC6 mutant ^mW679A (Q61143 whole entry W679A): as the sequence (Q61143 whole entry N701Q) above, with W679A, Q701N counted along it
Chain of mTRPC6 mutant ^mE700A (Q61143 whole entry E700A): as the sequence (Q61143 whole entry N701Q) above, with E700A, Q701N counted along it
Chain of hTRPC6 mutant ^hE673D (Q9Y210 whole entry E673D): as the sequence (Q9Y210 whole entry K676R) above, with E673D, R676K counted along it

As to `CCOC(=O)N1CCC(c2cc(O)n3nc(C)c(-c4ccc(F)cc4)c3n2)CC1` [M085, Ethyl 4-(3-(4-fluorophenyl)-7-hydroxy-2-methylpyrazolo[1,5-a]pyrimidin-5-yl)piperidine-1-carboxylate], the EC50 on human TRPC6 (hTRPC6-WT) stood at 2.94 ± 0.7 µM; at mTRPC6 mutant ^mE672D, 25.1 ± 5.64 µM; at mTRPC6 mutant ^mN701Q, 55.7 ± 15.2 µM; at mTRPC6 mutant ^mK697R, 14.1 ± 1.95 µM; on mTRPC6 mutant ^mF640W, 0.84 ± 0.27 µM; at hTRPC6 mutant ^hE673D, 22.1 ± 5.46 µM. Also, the figures for the EC50 on hTRPC6 mutant ^hK676R, at hTRPC6 mutant ^hN702Q and in the assay on TRPC3/6/7 were 44 ± 5.75 µM, 54.5 ± 6.53 µM and 4.66 ± 0.03 µM, respectively. Besides, the “ratio of M085 activation current I10 μM/I5 μM” value on mTRPC6 mutant ^mE672D (^mE672D (S2 pocket)) is 3.27 ± 0.91; with mTRPC6 mutant ^mT487L, 1.26 ± 0.22; in the assay with mTRPC6 mutant ^mF490W, 1.91 ± 0.12; in the assay on mTRPC6 mutant ^mY657W, 1.68 ± 0.24. Besides, the “Imax (maximal current density)” value was 10.28 ± 1.19 pA/pF on mTRPC6 mutant ^mE672D (^mE672D, 100 μM agonist); 2.11 ± 1.04 pA/pF on mTRPC6 mutant ^mN701Q (^mN701Q, 100 μM agonist); 25.58 ± 1.86 pA/pF on mTRPC6 mutant ^mK697R (^mK697R, 100 μM agonist). The agonistic effect result on mTRPC6 mutant ^mS685T is listed as “loss of agonistic effect”. Besides, the agonist-induced current entry on mTRPC6 mutant ^mF674A, on mTRPC6 mutant ^mW679A, on mTRPC6 mutant ^mE700A and on mTRPC6 mutant ^mY704A was “disappearance” in each case. In addition, the unit current result on mTRPC6^W679F is “did not record unit currents”.
